The target of this test is Sodium-dependent dopamine transporter (Homo sapiens, UniProt Q01959). Description: Inhibition of human DAT expressed in COS1 cells. Type of test: cell-based, COS-1. The essentials: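 COS-1 cells stably transfected with hDAT (pIRES, Blasticidin selection), grown in DMEM/10% FCS at 37 °C, 5% CO2. Membranes homogenized in 150 mM NaCl/50 mM Tris/20 mM EDTA, resuspended in PBSCM.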
Sodium-dependent dopamine transporter, sequence (Q01959 whole entry): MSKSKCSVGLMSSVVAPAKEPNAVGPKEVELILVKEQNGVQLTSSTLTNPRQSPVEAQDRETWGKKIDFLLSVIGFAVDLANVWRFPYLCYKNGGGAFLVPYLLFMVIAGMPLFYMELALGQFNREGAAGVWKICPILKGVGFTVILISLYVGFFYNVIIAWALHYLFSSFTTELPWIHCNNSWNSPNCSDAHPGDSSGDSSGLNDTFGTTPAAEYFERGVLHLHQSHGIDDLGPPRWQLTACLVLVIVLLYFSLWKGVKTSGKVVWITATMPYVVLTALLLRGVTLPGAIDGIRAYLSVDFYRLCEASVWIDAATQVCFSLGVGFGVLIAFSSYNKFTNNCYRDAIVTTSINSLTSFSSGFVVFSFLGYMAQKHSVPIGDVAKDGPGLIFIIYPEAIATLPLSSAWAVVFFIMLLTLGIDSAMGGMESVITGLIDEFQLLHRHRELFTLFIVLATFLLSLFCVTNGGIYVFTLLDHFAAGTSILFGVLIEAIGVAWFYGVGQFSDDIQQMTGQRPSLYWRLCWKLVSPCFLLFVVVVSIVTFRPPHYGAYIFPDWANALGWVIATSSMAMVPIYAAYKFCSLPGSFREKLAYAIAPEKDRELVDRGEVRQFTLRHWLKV

Consider `COC(=O)C1=C(c2cccc(Cl)c2)CCCC1`, for which, under “read-out: -Log Ki (converted)”, the inhibition constant (Ki) is 117 µM.
With `COC(=O)C1=C(c2ccc3ccccc3c2)CCCC1`, the Ki (read-out: -Log Ki (converted)) is 11.7 µM.
The same measure, in the same setting: next, `COC(=O)C1=C(c2cccc(Cl)c2)CCC1`: 34.7 µM; `COC(=O)C1=C(c2ccc(C(C)=O)cc2)CCC1`: 331 µM.
Turning to `COC(=O)C1=C(c2ccc(Cl)cc2)C2CCC1N2` (stereo unspecified), the Ki (read-out: -Log Ki (converted)) was 26.9 µM.
On to `COC(=O)C1=C(c2cc(C)c(C)cc2C)C2CCC1C2` (stereo unspecified), for which the Ki (read-out: Ki) was 32.2 µM.
For `COC(=O)C1=C(c2ccc(Cl)cc2)C2CCC1O2` (stereo unspecified), the Ki (read-out: -Log Ki (converted)) was 18.2 µM.
Same read-out and setting: under `COC(=O)C1=C(c2ccc3ccccc3c2)C2CCC1N2` (stereo unspecified) stands 1.74 µM.
The same measure, in the same setting: next, `COC(=O)C1=C(c2ccc(-c3ccccc3)cc2)C2CCC1C2` (stereo unspecified): 603 µM; `COC(=O)C1=C(c2ccc(Cl)c(Cl)c2)C2CCC1C2` (stereo unspecified): 6.76 µM; `COC(=O)C1=C(c2cccc(Cl)c2Cl)C2CCC1C2` (stereo unspecified): 14.8 µM.
For `COC(=O)C1=C(c2cccc(Cl)c2)C2CCC1N2` (stereo unspecified), under “read-out: -Log Ki (converted)”, the inhibition constant (Ki) was 33.9 µM.
Regarding `COC(=O)C1=C(c2cccc([N+](=O)[O-])c2)C2CCC1N2` (stereo unspecified), where the note is “read-out: Ki”, the Ki came to 232 µM.
As to `COC(=O)C1=C(c2ccc(Cl)c(Cl)c2)CCC1`, where the note is “read-out: -Log Ki (converted)”, the inhibition constant (Ki) is 1.95 µM.
On the same count and under the same terms, next, `COC(=O)C1=C(c2ccc(-c3ccccc3)cc2)C2CCC1N2` (stereo unspecified): 24.5 µM; `COC(=O)C1=C(c2ccc3ccccc3c2)C2CCC1C2` (stereo unspecified): 4.27 µM.
Regarding `COC(=O)C1=C(c2ccc(Cl)cc2Cl)C2CCC1C2` (stereo unspecified), the Ki (read-out: -Log Ki (converted)) is 22.9 µM.
The same measure, in the same setting: next, `COC(=O)C1=C(c2cccc(Cl)c2)C2CCC1C2` (stereo unspecified): 105 µM.
For `COC(=O)C1=C(c2ccccc2)C2CCC1N2` (stereo unspecified), the inhibition constant (Ki) (read-out: -Log Ki (converted)) is 447 µM.
For `COC(=O)C1=C(c2ccc3ccccc3c2)CCC1`, the inhibition constant Ki (read-out: -Log Ki (converted)) is 4.17 µM.
With `COC(=O)C1=C(c2ccc(Cl)c(Cl)c2)C2CCC1N2` (stereo unspecified), the inhibitory constant (Ki) (read-out: -Log Ki (converted)) is 1.1 µM.
Still for that read-out and setting: under `COC(=O)C1=C(c2ccccc2)C2CCC1C2` (stereo unspecified) stands 646 µM.
As to `COC(=O)C1=C(c2ccc(Cl)cc2)C2CCC1C2` (stereo unspecified), under “read-out: -Log Ki (converted)”, the inhibitory constant (Ki) is 25.1 µM.
On to `COC(=O)C1=C(c2ccccc2Cl)C2CCC1C2` (stereo unspecified), for which the Ki (read-out: -Log Ki (converted)) is 372 µM.
As for `COC(=O)C1=C(c2ccc(C)c(F)c2)C2CCC1C2` (stereo unspecified), where the note is “read-out: Ki”, the Ki turned out to be 56 µM.
As for `COC(=O)C1=C(c2ccc([N+](=O)[O-])cc2)C2CCC1N2` (stereo unspecified), the Ki (read-out: Ki) was 67.9 µM.

Broadly, the Ki is a dissociation constant, usually derived from enzyme kinetics or from competition with a known ligand.
